High-throughput results as filed in PubChem BioAssay.
Rows were chosen to be rich in hits. Some 1.5% of all compounds tested hit in one or more screens of this group.
FLuc stim CS: affects firefly luciferase, flagging false hits in luciferase stimulation screens. activation factor at 10 µM. 200,000 tested, under 10 active. ATPlite luciferase biochemical, luminescence, 10 min; 0 = ATP-free wells, 1 = DMSO control;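 active means luciferase activation factor, scaled between plate controls, of at least 2 with compound at 10 µM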
Target sequence (P08659 whole entry, looked up): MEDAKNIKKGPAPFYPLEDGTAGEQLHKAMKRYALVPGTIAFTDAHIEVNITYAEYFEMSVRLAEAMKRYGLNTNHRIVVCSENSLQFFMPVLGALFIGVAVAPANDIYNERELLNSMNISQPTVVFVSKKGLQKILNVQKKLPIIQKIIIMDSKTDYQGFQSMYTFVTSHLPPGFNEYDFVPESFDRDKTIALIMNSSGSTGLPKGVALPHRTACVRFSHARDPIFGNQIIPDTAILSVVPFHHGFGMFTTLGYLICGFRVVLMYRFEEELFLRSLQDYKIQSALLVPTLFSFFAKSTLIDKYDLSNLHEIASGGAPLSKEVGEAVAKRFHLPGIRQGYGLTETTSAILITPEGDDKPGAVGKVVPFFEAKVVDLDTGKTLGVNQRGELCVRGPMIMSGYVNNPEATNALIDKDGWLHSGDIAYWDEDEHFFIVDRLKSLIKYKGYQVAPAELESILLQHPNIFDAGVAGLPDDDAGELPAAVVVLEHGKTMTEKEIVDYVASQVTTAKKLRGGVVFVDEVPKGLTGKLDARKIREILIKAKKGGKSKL
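Assay system: Luciferase/luciferin reagent mix; Medium: PBS as buffer for the ATP substrate; Dosing: test compounds dosed from 2 mM stocks in 100% DMSO; Times: 10 min, room temperature; Signal: luminescence from luciferase reaction; Read-out: luciferase activation; Controls: No-ATP low control, compound-free enzyme-plus-ATP high control.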
FLuc inhib CS: inhibits firefly luciferase, flagging false hits in luciferase inhibition screens. ATPLite firefly luciferase biochemical luminescence, 10 min. actives 1.5% (n = 200,000). P08659. inhibition, % at 10 µM;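 active means inhibition above about 50% when tested at 10 µM, limit read from the data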
PPC-1+TRAIL kill: PPC-1 cancer cell killing with TRAIL present; actives 0.41% (n = 220,000); cell killing (% activity), % at 4 µM or 5 µM; PPC-1 cells + TRAIL, ATPLite viability luminescence; AID 1443;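 active means cell killing above 50% in the first pass at 4 µM, then a duplicate retest at 5 µM averaging 50% or more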;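 further: plate controls were cells with TRAIL plus DMSO for no effect and medium-only wells lacking cells for full effect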
TRAIL sens C8: sensitizes caspase-8 expressing cells to TRAIL. inhibition (viability loss, TRAIL sensitization), % at 10 µM. NB7+C8 cells + TRAIL, ATPlite viability luminescence. AID 624354. actives 1% (n = 360,000);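 active means compounds causing at least 50% loss of cell viability in the single-dose screen, relative to plate controls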
Active calls of the source: *; . = not tested or not shown.

SMILES	FLuc stim CS	FLuc inhib CS	PPC-1+TRAIL kill	TRAIL sens C8
CN1CCN(Cc2cc(Cl)c3cccnc3c2OC(=O)c2cccs2)CC1	1.1	-8	21	7
Cc1ccc(C=Nc2ccccc2C(N)=O)o1	0.5	54*	35	-5
CC1(C)N=C(N)N=C(N)N1c1cccc(C(=O)O)c1	1.1	-8	1	3
CC(C=NNC(=O)C(=O)NN=CC(C)=Cc1ccccc1)=Cc1ccccc1	.	.	.	15
Cc1ccc(Nc2nc(CSc3nnc(-c4ccccc4)n3C)cs2)cc1	0.1	86*	45	50*
CS(=O)(=O)c1ccc2nc(NC(=O)c3cccc([N+](=O)[O-])c3)sc2c1	.	.	.	62*
O=C(O/N=C/c1ccc2c(c1)OCO2)c1ccccc1Cl	0.3	70*	28	.
N/C(=N\OC(=O)c1cccc(Br)c1)c1ccc(Br)cc1	1	-1	1	59*
CCCCCCCN(C(=O)CCl)c1cccc(C)c1	1	-5	16	95*
Cc1cc(O)ccc1Nc1nc(-c2cccs2)cs1	0.2	78*	4	2
CCOC(=O)[C@]12Cc3c(cc(OC)c(OC)c3OC)[C@H]1N(C1CCCCC1)C(=O)c1cc(OC)ccc12	.	.	.	67*
CC(=O)Nc1cccc(NC(=O)Cc2cccs2)c1	.	.	.	-20
O=C1N/C(=C\c2ccc(O)cc2)C(=O)c2ccccc21	0.1	93*	8	25
CC(C)(C)C(=O)c1c(N)[nH]c(C(=O)c2ccccc2)c1-c1ccc(C(F)(F)F)cc1	.	.	.	-19
O=C(Nc1ccc(N2CCOCC2)c(F)c1)c1cccs1	.	.	.	56*
COc1cccc(OCc2cc(C(=O)N3CCN(C)C(c4ccccc4)C3)no2)c1 (stereo unspecified)	.	.	.	9
CC(=O)c1cccc(NC(=O)c2cccc3c(-c4cccnc4)coc23)c1	.	.	.	33
CSc1n[nH]c(NCc2ccc(Cl)cc2)n1	0.8	19	21	6
COc1ncnc2c1ncn2CC1COC(C)(C)O1 (stereo unspecified)	.	.	.	9
CCN(CC)S(=O)(=O)c1ccc(N2CCOCC2)c(NC(=O)c2[nH]c(C)c(C(C)=O)c2C)c1	.	.	.	0
Cc1ccc(NC(=O)c2cc(C)n(-c3ccccc3)c2C)cc1	0	95*	77*	93*
COc1ccc(C(=O)NCCCN=C2NS(=O)(=O)c3ccccc32)cc1	.	.	.	-5
COc1cccc2c1nc(C)c1cc(C)oc12	0.9	8	24	-6
O=c1c2ccccc2nc2n1CCC2	1.1	-12	10	2
O=C(O)COc1ccccc1/C=N/NC(=O)CNC(=O)c1ccc(F)cc1	.	.	7	-8
SMILES	FLuc stim CS	FLuc inhib CS	PPC-1+TRAIL kill	TRAIL sens C8
Cc1ccc(C(=O)O/N=C(\N)c2ccc(Br)cc2)cc1	0.7	30	24	81*
CCNC(=S)NNC(=O)c1cc(-c2ccc(OC)cc2)nc2ccccc12	0	96*	88*	89*
Oc1ccc(/C=N/NC(=S)Nc2cccnc2)cc1	.	.	40	71*
CN(C)c1ccc(Sc2ccc3nc(N)nc(N)c3c2)cc1	.	.	.	71*
CC(C)(C)CC(=O)Nc1cccc(-c2cn3cccnc3n2)c1	0.4	61*	22	25
CC1(C)SC(C)(C)N(C=O)C1C(=O)O (stereo unspecified)	.	.	.	-2
O=[N+]([O-])c1c(Nc2ccc(O)cc2)cc(Cl)c2nonc12	.	.	.	96*
Cc1cc(=O)n2[nH]c(-c3ccc(F)cc3)nc2n1	0.3	66*	37	51*
CCOC(=O)C1CCN(c2c(N3CCCCCC3)c(=O)c2=O)CC1	1	4	15	5
O=C(Nc1ccccc1)c1ccc2c(c1)OCCO2	0.4	65*	46	34
COc1cccc(/C=N/NC(=S)Nc2cccc(C(=O)O)c2)c1	0.5	53*	19	24
O=C(N/N=C/c1ccccn1)c1ccncc1	.	.	.	-11
Cc1cccc(C(=O)Nc2ccc(C(=O)Nc3ccc(O)cc3)cc2)c1	.	.	.	68*
Cn1c(-c2ccccc2)cnc1SCc1nc2ccccc2c(=O)[nH]1	0.4	61*	24	24
CCOC(=O)/C(=C\c1ccccc1)C(=O)CCN1CCOCC1	.	.	.	15
CC(C)Oc1ccc(C(=O)NC2=NCCS2)cc1	0.3	75*	34	59*
COn1c(SCc2ccc(Cl)cc2)nc2ccccc2c1=O	1.1	-5	37	60*
C/C(=N/OC(=O)c1c(F)cccc1F)c1nccs1	0.2	81*	7	-7
O=C(COc1ccc(Br)cc1)NCc1cn2ccccc2n1	.	.	-9	19
O=C(COC(=O)c1ccc2ccccc2n1)c1ccccc1	0.4	60*	21	-2
Brc1ccc(OCc2cn3ccccc3n2)cc1	0.2	77*	25	45
Fc1cccc(CCN2CCNC[C@@H]2CC2CCCCC2)c1	.	.	.	3
O=C(c1cccs1)c1no[n+]([O-])c1C(=O)c1cccs1	1	1	13	92*
CC(C)c1ccc2oc3nc(N)c(C(=O)O)cc3c(=O)c2c1	0.1	95*	83*	.
COC(=O)c1ccccc1NC(=O)COC(=O)c1ccccc1N=Nc1ccc(N(C)C)cc1	0.8	17	3	43
SMILES	FLuc stim CS	FLuc inhib CS	PPC-1+TRAIL kill	TRAIL sens C8
O=C(c1cccc(OCc2ccccc2)c1)N1CCOCC1	1	0	4	-7
CN(Cc1ccccc1)C(=O)C1CCN(S(=O)(=O)c2cccc3nonc23)CC1	.	.	.	2
CC(C)Cc1ccc(C(C)/C=C2/CCC(CN3CCCCC3)C2=O)cc1 (stereo unspecified)	.	.	.	11
Cc1nn(-c2ccccc2)c(Cl)c1/C=N/Nc1nc2ccccc2[nH]1	0.4	65*	30	35
Cc1cc2nc(-c3ccc(SCC(=O)Nc4ccc5c(c4)OCCO5)nc3)[nH]c2cc1C	0.2	81*	46	67*
COc1ccccc1C(=O)Nc1nc(-c2cccs2)c(NC(C)=O)s1	0.5	50*	49	51*
CCOC(=O)c1cc(-c2ccccc2)n(CC2CC(c3ccc(OC)cc3)=NO2)n1 (stereo unspecified)	.	.	.	-6
O=C(CSc1ccc2nnc(-c3ccccn3)n2n1)Nc1ccccc1F	.	.	.	-20
C=CCn1c2ccccc2c(=O)c2cc(C#CC[C@@H](C)O)ccc21	.	.	.	53*
Cc1cc(C(=O)COC(=O)c2ccc3c(c2)OCO3)c(C)n1Cc1cccs1	0.7	31	-2	19
CC(=O)c1cc(C)c(OC(=O)c2ccccc2)c(C)c1	.	.	.	6
C/C(=N\NC(=O)c1ccc(CSc2nncn2C)cc1)c1cccs1	0.5	47	32	19
CC(=NOC(=O)C1CCCCC1)c1nccs1	.	.	.	1
COc1cc(OC)cc(-c2cc3ccc(OC)cc3cn2)c1	.	.	.	83*
